From PMC6122986 (The Journal of Cell Biology, 2018)

Tests used:
[1] = biological target: FITC-labeled NOD "PT" motif-1 peptide (Drosophila melanogaster); experiment: MST
[2] = system: MTs in Drosophila S2 cells; experiment: MT association / localization in Drosophila S2 cells by live cell imaging; type: cell-based; settings: fixation with paraformaldehyde and permeabilization with detergent
Method in brief: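 Drosophila S2 cells were grown in Schneider's medium with 10% heat-inactivated FBS at 25°C. Lines stably expressing C-terminally mCherry-tagged NOD truncations from a copper-inducible pMT vector were selected with blasticidin and/or hygromycin. Expression was induced with 500 µM or 25 µM CuSO4 for 16–18 h. Cells were imaged live on concanavalin A-coated glass and MT association scored as weak or strong. Retention was also checked after paraformaldehyde fixation and detergent permeabilization.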

[3] = system: MTs in Drosophila S2 cells; experiment: Plus end-directed motility on MTs in cells; type: cell-based; settings: TIRF microscopy, interphase S2 cells
Method in brief: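 Live TIRF imaged mCherry-tagged constructs on cortical MTs of interphase S2 cells. Cells were plated on concanavalin A-coated glass after 16–18 h CuSO4 induction at 500 µM (high) or 25 µM (low). Frames were taken every 1 s (single colour) or 2 s (dual colour, with GFP-α-tubulin). Velocities came from manually tracking motile puncta, with kymographs for direction.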

| Molecule | Kd [1] [nM] | MT localization upon fixation (in words) [2] | motility on MTs in cells (in words) [3] |
| --- | --- | --- | --- |
| Drosophila GST-EB1 (natural protein) MAVNVYSTNVTSENLSRHDMLAWVNDCLQSQFSKIEELCTGAAYCQFMDMLFPNSVPVKRVKFRTNLEHEYIQNFKILQAGFKKMSVDKIIPIDKLVKGRFQDNFEFLQWFKKFFDANYDGRDYDASAVREGAPMGFGSGAVKSLPGTAASGVSSSYRRGPSATTRPAMTSAVKPISKVLPRTNNAAPASRINACANSTGTVKKNDVSNSVNNQQIEEMSNQVMDMRINLEGLEKERDFYFSKLRDIEILCQEADDAEAHPIIQKILDILYATEDGFAPPDDAPPEDEEY | 725 | – | – |
| NOD485: NOD truncation (1–485) that encompasses the motor domain and the noncanonical neck extension region (protein, UniProt P18105 1-485, looked up, fragment) MEGAKLSAVRIAVREAPYRQFLGRREPSVVQFPPWSDGKSLIVDQNEFHFDHAFPATISQDEMYQALILPLVDKLLEGFQCTALAYGQTGTGKSYSMGMTPPGEILPEHLGILPRALGDIFERVTARQENNKDAIQVYASFIEIYNEKPFDLLGSTPHMPMVAARCQRCTCLPLHSQADLHHILELGTRNRRVRPTNMNSNSSRSHAIVTIHVKSKTHHSRMNIVDLAGSEGVRRTGHEGVARQEGVNINLGLLSINKVVMSMAAGHTVIPYRDSVLTTVLQASLTAQSYLTFLACISPHQCDLSETLSTLRFGTSAKKLRLNPMQVARQKQSLAARTTHVFRQALCTSTAIKSNAANHNSIVVPKSKYSTTKPLSAVLHRTRSELGMTPKAKKRARELLELEETTLELSSIHIQDSSLSLLGFHSDSDKDRHLMPPPTGQEPRQASSQNSTLMGIVEETEPKESSKVQQSMVAPTVPTTVRCQL | – | significantly reduced upon fixation | motility was not obvious |
